# Measured values reported in ChEMBL document CHEMBL3244337, “Antiallergic activity of tetracyclic derivatives of quinoline-2-carboxylic acid. 2. Some benzothienoquinolinecarboxylic acids” (1978).
# Test system: Rattus norvegicus
# Assay: Ratio of DSCG MED to compound MED for antiallergic activity in ip dosed Sprague-Dawley rat assessed as compound inhibition of egg albumin/Bordetulla pertusis antibody-induced passive sensitization treated 5 mins before induction by passive cutaneous anaphylaxis assay
# Assay type: functional
# Details: not given
row,Structure (SMILES),Ratio
1,O=C(O)c1cc(=O)c2c(ccc3c2c2ccccc2[s+]3[O-])[nH]1 (stereo not drawn),8
2,O=C(O)c1cc(=O)c2c(Cl)c3c(cc2[nH]1)-c1ccccc1S3(=O)=O,8
3,O=C(O)c1cc(=O)c2cc3c(c(Cl)c2[nH]1)-c1ccccc1S3(=O)=O,4

# Test system: Rattus norvegicus
# Assay: Antiallergic activity in ip dosed Sprague-Dawley rat assessed as compound required to > 50% inhibition of egg albumin/Bordetulla pertusis antibody-induced passive sensitization treated 5 mins before induction by passive cutaneous anaphylaxis assay
# Assay type: functional
# Details: not given
# Procedure, shortened: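 Passive cutaneous anaphylaxis in Sprague-Dawley rats. Intradermal anti-egg-albumin antibody was left for 24 h, then compound was given ip 5 min before iv antigen and Evans blue, with six animals per dose. Initial doses were 25, 10 or 5 mg/kg, then a descending series down to 0.156 mg/kg. MED is the lowest dose giving >50% inhibition of weal area versus untreated rats, p ≤ 0.05 (Student's t test).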
row,Structure (SMILES),MED>50
1,COc1ccc2sc3ccc4[nH]c(C(=O)O)cc(=O)c4c3c2c1,>5 mg/kg
2,O=C(O)c1cc(=O)c2c(ccc3sc4ccc(F)cc4c32)[nH]1,>5 mg/kg
3,O=C(O)c1cc(=O)c2ccc3sc4ccccc4c3c2[nH]1,>10 mg/kg
4,O=C(O)c1cc(=O)c2ccc3c(c2[nH]1)-c1ccccc1S3(=O)=O,5 mg/kg
5,O=C(O)c1cc(=O)c2ccc3c(c2[nH]1)S(=O)(=O)c1ccccc1-3,>25 mg/kg
6,O=C(O)c1cc(=O)c2c(ccc3c4ccccc4sc32)[nH]1,>10 mg/kg
7,O=C(O)c1cc(=O)c2c3c(ccc2[nH]1)-c1ccccc1S3(=O)=O,>10 mg/kg
8,O=C(O)c1cc(=O)c2cc3c(cc2[nH]1)S(=O)(=O)c1ccccc1-3,2.5 mg/kg
9,O=C(O)c1cc(=O)c2c(ccc3sc4ccccc4c32)[nH]1,5 mg/kg
10,O=C(O)c1cc(=O)c2c(ccc3sc4ccc(Br)cc4c32)[nH]1,>10 mg/kg
11,O=C(O)c1cc(=O)c2c(ccc3sc4ccc(Cl)cc4c32)[nH]1,>10 mg/kg
12,Cc1ccc2sc3ccc4[nH]c(C(=O)O)cc(=O)c4c3c2c1,>10 mg/kg
13,O=C(O)c1cc(=O)c2c(ccc3sc4c(Cl)cccc4c32)[nH]1,>10 mg/kg
14,COc1cccc2c1sc1ccc3[nH]c(C(=O)O)cc(=O)c3c12,>5 mg/kg
15,Cc1cccc2c1sc1ccc3[nH]c(C(=O)O)cc(=O)c3c12,>5 mg/kg
16,O=C(O)c1cc(=O)c2c(cc(Cl)c3sc4ccccc4c32)[nH]1,>10 mg/kg
17,COc1cc2[nH]c(C(=O)O)cc(=O)c2c2c1sc1ccccc12,>10 mg/kg
18,O=C(O)c1cc(=O)c2c3c(ccc2[nH]1)S(=O)(=O)c1ccc(Br)cc1-3,>10 mg/kg
19,O=C(O)c1cc(=O)c2c3c(ccc2[nH]1)S(=O)(=O)c1ccc(Cl)cc1-3,>10 mg/kg
20,Cc1ccc2c(c1)-c1c(ccc3[nH]c(C(=O)O)cc(=O)c13)S2(=O)=O,10 mg/kg
21,COc1ccc2c(c1)-c1c(ccc3[nH]c(C(=O)O)cc(=O)c13)S2(=O)=O,2.5 mg/kg

row,Structure (SMILES),MED>50
1,CCCCCCOc1ccc2c(c1)-c1c(ccc3[nH]c(C(=O)O)cc(=O)c13)S2(=O)=O,>10 mg/kg
2,O=C(O)c1cc(=O)c2c3c(ccc2[nH]1)S(=O)(=O)c1ccc(F)cc1-3,5 mg/kg
3,O=C(O)c1cc(=O)c2c3c(ccc2[nH]1)S(=O)(=O)c1c(Cl)cccc1-3,5 mg/kg
4,COc1cccc2c1S(=O)(=O)c1ccc3[nH]c(C(=O)O)cc(=O)c3c1-2,2.5 mg/kg
5,Cc1cccc2c1S(=O)(=O)c1ccc3[nH]c(C(=O)O)cc(=O)c3c1-2,2.5 mg/kg
6,O=C(O)c1cc(=O)c2c3c(c(Cl)cc2[nH]1)S(=O)(=O)c1ccccc1-3,2.5 mg/kg
7,COc1cc2[nH]c(C(=O)O)cc(=O)c2c2c1S(=O)(=O)c1ccccc1-2,1.25 mg/kg
8,COc1cc2c(c3c(=O)cc(C(=O)O)[nH]c13)-c1ccccc1S2(=O)=O,1.25 mg/kg
9,O=C(O)c1cc(=O)c2c3c(cc(Br)c2[nH]1)S(=O)(=O)c1ccccc1-3,2.5 mg/kg
10,O=C(O)c1cc(=O)c2c([nH]1)c(Br)cc1c2c2ccccc2[s+]1[O-] (stereo not drawn),2.5 mg/kg
11,O=C(O)c1cc(=O)c2cc3c(cc2[nH]1)-c1ccccc1S3(=O)=O,2.5 mg/kg
12,O=C(O)c1cc(=O)c2c(Cl)c3c(cc2[nH]1)-c1ccccc1S3(=O)=O,0.312 mg/kg
13,O=C(O)c1cc(=O)c2cc3c(c(Cl)c2[nH]1)-c1ccccc1S3(=O)=O,0.625 mg/kg
14,O=C(O)c1cc(=O)c2cc3c(c(Br)c2[nH]1)-c1ccccc1S3(=O)=O,1.25 mg/kg
15,O=C(O)c1cc(=O)c2c(Cl)c3c(c(Cl)c2[nH]1)-c1ccccc1S3(=O)=O,1.25 mg/kg
16,Cc1c2c(cc3c(=O)cc(C(=O)O)[nH]c13)S(=O)(=O)c1ccccc1-2,1.25 mg/kg
17,O=C(O)c1cc(=O)c2cc3sc4ccccc4c3c(Cl)c2[nH]1,>10 mg/kg
18,O=C(O)c1cc(=O)c2cc3sc4ccccc4c3c(Br)c2[nH]1,>10 mg/kg
19,CSCc1c2[nH]c(C(=O)O)cc(=O)c2cc2sc3ccccc3c12,>5 mg/kg
20,O=C(O)c1cc(=O)c2cc3c(cc2[nH]1)c1ccccc1[s+]3[O-] (stereo not drawn),1.25 mg/kg
21,O=C(O)c1cc(=O)c2cc3c(c(Cl)c2[nH]1)c1ccccc1[s+]3[O-] (stereo not drawn),1.25 mg/kg

# Test system: Rattus norvegicus
# Assay: Antiallergic activity in ip dosed Sprague-Dawley rat assessed as compound inhibition of egg albumin/Bordetulla pertusis antibody-induced passive sensitization treated 5 mins before induction by passive cutaneous anaphylaxis assay
# Assay type: functional
# Details: read-out: ID50 (the source's name)
# Procedure, shortened: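 Rat antiserum against egg albumin, raised with Bordetella pertussis as adjuvant, was injected intradermally into the middorsal skin. Sensitization developed for 24 h. Compound was given ip 5 min before iv egg albumin plus Evans blue, at 10 to 0.156 mg/kg with six rats per dose. Blue-weal area was compared with untreated rats as % inhibition. ID50 was reported with 95% confidence limits.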
row,Structure (SMILES),ED50
1,O=C(O)c1cc(=O)c2c3c(ccc2[nH]1)S(=O)(=O)c1ccccc1-3,1.3 mg/kg
2,O=C(O)c1cc(=O)c2c(ccc3c2c2ccccc2[s+]3[O-])[nH]1 (stereo not drawn),0.3 mg/kg
3,O=C([O-])c1cc(=O)c2c(OCC(O)COc3cccc4oc(C(=O)[O-])cc(=O)c34)cccc2o1.[Na+].[Na+] [CROMOLYN SODIUM],2.6 mg/kg
